Drawing on ChEMBL document CHEMBL1157240, “Caminosides B-D, antimicrobial glycolipids isolated from the marine sponge Caminus sphaeroconia” (J Nat Prod, 2006), this text covers Activity, MIC and IC50 for 3 molecules.

Active and inactive are the calls of the source. The rule behind the calls is not given here. Where only a bound is given, the exact number is not on record here.

Experiment [1] has as its system Escherichia coli. Briefly: Antimicrobial activity against Escherichia coli. The class given is functional, organism-based.
The subject of experiment [2] is Stenotrophomonas maltophilia. Briefly: Antimicrobial activity against Xanthomonas maltophilia assessed per disk. The class given is functional.
The subject of experiment [3] is Staphylococcus aureus. Nature of the experiment: Antimicrobial activity against methicillin-resistant Staphylococcus aureus assessed per disk. Format: functional.
Experiment [4] concerns Escherichia coli. Briefly: Antimicrobial activity against enteropathogenic Escherichia coli assessed as inhibition of type 3 secretion by gel electrophoresis. Format: functional, organism-based. A digest of the protocol: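 EPEC cultured 24 h with test material, then centrifuged to give a bacterial pellet and a supernatant holding all secreted proteins. The pellet was inspected by eye, and samples that clearly shrank it were excluded as having general antibiotic or cytotoxic action.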

For experiment [5], the system named is Enterococcus. Briefly: Antimicrobial activity against vancomycin-resistant Enterococcus assessed per disk. The class given is functional.
Experiment [6] concerns Globisporangium ultimum. Briefly: Antimicrobial activity against Pythium ultimum assessed per disk. Format: functional.

Regarding `CCCCCCCCC[C@H](CCCCCCCC(C)=O)O[C@@H]1O[C@H](CO)[C@@H](O)[C@H](O)[C@H]1O[C@@H]1O[C@H](CO[C@@H]2O[C@H](C)[C@H](O)[C@H](O)[C@@H]2O)[C@@H](OC(C)=O)[C@H](OC(=O)CCC)[C@H]1O[C@@H]1O[C@@H](C)[C@H](O)[C@@H](O)[C@@H]1O` [CAMINOSIDES A], in experiment [1], the outcome was inactive. Further, the MIC in experiment [2] amounted to 25 µg; in experiment [3], 12.5 µg; in experiment [5], 12.5 µg; in experiment [6] it was 50 µg. The result in experiment [4] was Active. Also, in experiment [4], the 50% inhibitory concentration (IC50) came to 20 µM.

On to `CCCCCCCCC[C@H](CCCCCCCC(C)=O)O[C@@H]1O[C@H](COC(C)=O)[C@@H](OC(C)=O)[C@H](OC(C)=O)[C@H]1O[C@@H]1O[C@H](CO[C@@H]2O[C@H](C)[C@H](OC(C)=O)[C@H](OC(C)=O)[C@@H]2OC(C)=O)[C@@H](OC(C)=O)[C@H](OC(=O)CCC)[C@H]1O[C@@H]1O[C@@H](C)[C@H](OC(C)=O)[C@@H](OC(C)=O)[C@@H]1OC(C)=O` [CAMINOSIDE A PERACETATE], for which the MIC in experiment [2] is more than 25 µg; in experiment [3], more than 100 µg; in experiment [5] it was more than 100 µg; in experiment [6], more than 100 µg. Further, in experiment [4], the result was inactive.

Take `CCCCCCCCC[C@H](CCCCCCCC(C)=O)O[C@@H]1O[C@H](CO)[C@@H](O)[C@H](O)[C@H]1O[C@@H]1O[C@H](CO[C@@H]2O[C@H](C)[C@H](O)[C@H](O)[C@@H]2O)[C@@H](OC(C)=O)[C@H](OC(=O)CCC)[C@H]1O[C@@H]1O[C@@H](C)[C@H](O)[C@@H](OC(=O)CCC)[C@@H]1O`: the concentration for half-maximal inhibition (IC50) in experiment [4] was determined as 20 µM.
